# Laboratory results: ChEMBL document CHEMBL2176996, “Synthesis and structure-affinity relationships of selective high-affinity 5-HT(4) receptor antagonists: application to the design of new potential single photon emission computed tomography tracers” (J Med Chem, 2012)
# Activity calls are given as the source filed them. No cut-off for these calls is given here.
# How the values were obtained:
# [1] = molecular target: 5-hydroxytryptamine receptor 4 (Cavia porcellus) (UniProt O70528); assay: Displacement of [3H]GR113808 from 5HT4R in guinea pig striatal membranes at 1 uM; assay type: cell membranes; conditions: Striatum, Membrane
# Chain of 5-hydroxytryptamine receptor 4 (Cavia porcellus) (O70528 whole entry): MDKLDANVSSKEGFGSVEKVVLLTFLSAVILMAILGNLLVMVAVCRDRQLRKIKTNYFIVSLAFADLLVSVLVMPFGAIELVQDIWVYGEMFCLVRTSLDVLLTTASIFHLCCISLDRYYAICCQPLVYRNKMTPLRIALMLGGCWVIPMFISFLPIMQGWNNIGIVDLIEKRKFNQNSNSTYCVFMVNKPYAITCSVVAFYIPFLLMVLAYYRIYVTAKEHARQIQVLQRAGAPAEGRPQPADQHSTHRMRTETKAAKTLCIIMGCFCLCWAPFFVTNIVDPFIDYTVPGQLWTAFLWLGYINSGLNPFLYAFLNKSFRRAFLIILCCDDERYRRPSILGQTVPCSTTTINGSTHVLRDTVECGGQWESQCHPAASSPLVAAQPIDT
# Procedure, shortened: (§1)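 Native 5-HT4R in male guinea pig striatal membranes (HEPES 50 mM pH 7.4); 600 µg membrane incubated in duplicate with [3H]GR 113808 at 0.1 nM final, 37 °C, 30 min; filtration on PEI-soaked GF/B filters, cold buffer washes.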
# [2] = molecular target: 5-hydroxytryptamine receptor 4 (Cavia porcellus) (UniProt O70528); assay: Displacement of [3H]GR113808 from 5HT4R in guinea pig striatal membranes at 10 nM; assay type: cell membranes; conditions: Striatum, Membrane; procedure, shortened: as §1
# [3] = molecular target: T1, 5-hydroxytryptamine receptor 4 (Homo sapiens, UniProt Q13639); assay: Displacement of radioligand from human 5HT4R by Cerep protocol based assay
# T1 sequence (Q13639 whole entry): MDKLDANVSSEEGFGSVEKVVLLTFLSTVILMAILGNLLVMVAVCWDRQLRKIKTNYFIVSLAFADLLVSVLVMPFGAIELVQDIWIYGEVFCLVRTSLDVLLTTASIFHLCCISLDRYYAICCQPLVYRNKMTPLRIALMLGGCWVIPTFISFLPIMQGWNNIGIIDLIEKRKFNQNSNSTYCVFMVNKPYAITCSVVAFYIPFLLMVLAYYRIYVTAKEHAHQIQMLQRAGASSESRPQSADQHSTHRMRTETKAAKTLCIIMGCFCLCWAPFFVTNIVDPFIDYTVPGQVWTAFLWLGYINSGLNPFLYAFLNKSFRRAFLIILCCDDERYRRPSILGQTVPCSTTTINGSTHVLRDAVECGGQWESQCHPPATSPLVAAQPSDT
# [4] = molecular target: 5-hydroxytryptamine receptor 4 (Cavia porcellus, UniProt O70528); assay: Displacement of [3H]GR113808 from 5HT4R in guinea pig striatal membranes; assay type: cell membranes, Striatum, Membrane
# Chain of 5-hydroxytryptamine receptor 4 (Cavia porcellus, UniProt O70528) (O70528 whole entry): as the sequence (O70528 whole entry) above
# [5] = molecular target: T1, 5-hydroxytryptamine receptor 4
# Mus musculus [6] = assay: In-vivo displacement of [125I]SB 207710 from 5HT4R in mouse brain hemispheres at 50 ug/kg, iv by autoradiography; assay type: functional, organism-based
# Procedure, shortened: (§2)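 One mouse dosed intravenously with saline carrying competitor at 50 µg/kg together with 30 µCi [125I]1 (146 Ci/mmol). CO2 sacrifice; 20 µm cryosections taken from 5-HT4R-rich regions (striatum, accumbens nucleus, olfactory tubercles), exposed overnight on phosphorimaging plates and scanned.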
# Mus musculus [7] = assay: In-vivo displacement of [125I]SB 207710 from 5HT4R in mouse olfactory tubercles at 50 ug/kg, iv by autoradiography; assay type: functional, organism-based; conditions: Olfactory tubercle; procedure, shortened: as §2
# [8] = molecular target: 5-hydroxytryptamine receptor 4 (Rattus norvegicus) (UniProt Q62758); assay: Displacement of [125I]SB 207710 from 5HT4R in rat brain cortex at 1 nM incubated for 30 mins by autoradiography; assay type: tissue-based
# Chain of 5-hydroxytryptamine receptor 4 (Rattus norvegicus) (Q62758 whole entry): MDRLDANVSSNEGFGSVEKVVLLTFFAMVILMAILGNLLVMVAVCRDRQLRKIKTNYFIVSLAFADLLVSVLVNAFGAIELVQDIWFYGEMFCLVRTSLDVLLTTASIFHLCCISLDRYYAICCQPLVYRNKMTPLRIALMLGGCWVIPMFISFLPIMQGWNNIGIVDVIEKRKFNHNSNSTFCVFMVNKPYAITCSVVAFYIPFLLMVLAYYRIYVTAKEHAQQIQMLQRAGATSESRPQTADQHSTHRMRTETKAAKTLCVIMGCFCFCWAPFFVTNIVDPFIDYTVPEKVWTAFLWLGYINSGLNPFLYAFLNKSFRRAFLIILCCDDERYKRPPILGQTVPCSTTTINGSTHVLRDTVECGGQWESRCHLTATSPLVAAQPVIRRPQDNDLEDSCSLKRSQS
# Procedure, shortened: (§3)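 Frozen rat brain coronal sections (striatum/accumbens level) preincubated 5 min in 50 mM Tris-HCl pH 7.4, then incubated 30 min at room temperature with 100 pM [125I]1 plus competitor (1, 10, 100, 1000 pM). Three 5-min ice-cold buffer washes and a water dip, then drying; phosphorimaging after overnight exposure.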
# [9] = molecular target: 5-hydroxytryptamine receptor 7 (Homo sapiens, UniProt P34969); assay: Binding affinity to human 5HT7 by Cerep protocol based assay
# Chain of 5-hydroxytryptamine receptor 7 (P34969 whole entry): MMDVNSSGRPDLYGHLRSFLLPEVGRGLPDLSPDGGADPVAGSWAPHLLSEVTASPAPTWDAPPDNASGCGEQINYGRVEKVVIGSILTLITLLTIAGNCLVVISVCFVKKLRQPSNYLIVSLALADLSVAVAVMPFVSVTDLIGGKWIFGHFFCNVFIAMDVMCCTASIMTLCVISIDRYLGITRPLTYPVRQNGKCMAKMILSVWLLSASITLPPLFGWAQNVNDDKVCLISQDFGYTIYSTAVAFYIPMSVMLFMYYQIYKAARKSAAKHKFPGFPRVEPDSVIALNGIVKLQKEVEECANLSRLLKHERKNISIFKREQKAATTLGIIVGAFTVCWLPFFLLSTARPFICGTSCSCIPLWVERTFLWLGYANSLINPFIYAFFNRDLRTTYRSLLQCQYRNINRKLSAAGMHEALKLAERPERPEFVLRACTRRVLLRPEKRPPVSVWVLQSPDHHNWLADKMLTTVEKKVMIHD
# [10] = molecular target: 5-hydroxytryptamine receptor 5A (Homo sapiens, UniProt P47898); assay: Binding affinity to human 5HT5A by Cerep protocol based assay
# Chain of 5-hydroxytryptamine receptor 5A (P47898 whole entry): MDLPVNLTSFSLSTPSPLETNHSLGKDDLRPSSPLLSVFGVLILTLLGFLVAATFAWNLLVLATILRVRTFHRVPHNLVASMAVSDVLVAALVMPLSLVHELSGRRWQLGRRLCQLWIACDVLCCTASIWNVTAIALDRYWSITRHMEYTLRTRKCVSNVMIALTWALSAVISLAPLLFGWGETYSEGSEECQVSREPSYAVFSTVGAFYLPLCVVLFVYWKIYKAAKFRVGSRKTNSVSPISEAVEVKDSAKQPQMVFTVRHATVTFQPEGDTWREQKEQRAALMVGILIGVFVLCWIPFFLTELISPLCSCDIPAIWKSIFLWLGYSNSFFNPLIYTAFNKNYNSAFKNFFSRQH
# [11] = molecular target: 5-hydroxytryptamine receptor 6 (Homo sapiens, UniProt P50406); assay: Binding affinity to human 5HT6 by Cerep protocol based assay
# Chain of 5-hydroxytryptamine receptor 6 (P50406 whole entry): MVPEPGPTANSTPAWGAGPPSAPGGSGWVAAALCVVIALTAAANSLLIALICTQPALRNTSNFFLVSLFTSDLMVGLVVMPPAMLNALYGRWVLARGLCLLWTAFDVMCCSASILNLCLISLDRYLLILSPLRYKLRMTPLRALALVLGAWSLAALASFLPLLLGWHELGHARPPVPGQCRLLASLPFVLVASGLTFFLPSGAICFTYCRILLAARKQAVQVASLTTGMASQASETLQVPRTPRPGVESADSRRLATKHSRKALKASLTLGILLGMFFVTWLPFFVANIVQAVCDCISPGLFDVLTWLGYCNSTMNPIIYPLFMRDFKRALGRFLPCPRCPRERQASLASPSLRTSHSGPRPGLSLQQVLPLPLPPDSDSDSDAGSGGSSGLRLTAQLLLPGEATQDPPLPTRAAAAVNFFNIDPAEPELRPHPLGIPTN
# [12] = molecular target: 5-hydroxytryptamine receptor 4 (Rattus norvegicus) (UniProt Q62758); assay: Displacement of [125I]SB 207710 from 5HT4R in rat brain cortex at 10 pM incubated for 30 mins by autoradiography; assay type: tissue-based; procedure, shortened: as §3
# [13] = molecular target: T2, 5-hydroxytryptamine receptor 3A (Homo sapiens, UniProt P46098); assay: Binding affinity to human 5HT3 by Cerep protocol based assay
# T2 sequence (P46098 whole entry): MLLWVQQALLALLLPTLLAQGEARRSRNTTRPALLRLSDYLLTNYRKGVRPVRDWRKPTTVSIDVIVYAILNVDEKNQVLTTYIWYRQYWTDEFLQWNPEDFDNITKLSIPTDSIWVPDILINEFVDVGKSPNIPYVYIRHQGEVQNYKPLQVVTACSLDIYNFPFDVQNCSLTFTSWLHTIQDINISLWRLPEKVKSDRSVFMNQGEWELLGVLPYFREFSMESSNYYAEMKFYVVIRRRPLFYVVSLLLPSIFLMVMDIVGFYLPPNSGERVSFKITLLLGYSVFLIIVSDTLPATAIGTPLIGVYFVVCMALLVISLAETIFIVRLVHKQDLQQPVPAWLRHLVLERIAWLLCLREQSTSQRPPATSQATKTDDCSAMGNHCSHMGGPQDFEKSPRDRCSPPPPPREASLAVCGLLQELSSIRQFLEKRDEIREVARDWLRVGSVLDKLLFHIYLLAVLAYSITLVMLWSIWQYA
# [14] = molecular target: T3, 5-hydroxytryptamine receptor 2C (Homo sapiens, UniProt P28335); assay: Binding affinity to human 5HT2C by Cerep protocol based assay
# T3 sequence (P28335 whole entry): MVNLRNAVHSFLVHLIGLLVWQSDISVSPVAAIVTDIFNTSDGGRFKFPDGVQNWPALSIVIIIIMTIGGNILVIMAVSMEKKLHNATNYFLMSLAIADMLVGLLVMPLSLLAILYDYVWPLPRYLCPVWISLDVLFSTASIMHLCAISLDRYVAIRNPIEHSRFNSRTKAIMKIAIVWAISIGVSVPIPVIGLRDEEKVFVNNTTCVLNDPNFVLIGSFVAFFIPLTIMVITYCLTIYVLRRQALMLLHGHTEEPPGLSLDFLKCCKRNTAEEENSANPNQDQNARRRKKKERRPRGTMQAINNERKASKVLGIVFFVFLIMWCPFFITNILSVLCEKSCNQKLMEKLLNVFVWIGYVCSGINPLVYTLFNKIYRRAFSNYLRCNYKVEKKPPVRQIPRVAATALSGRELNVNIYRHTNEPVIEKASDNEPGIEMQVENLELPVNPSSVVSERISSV
# [15] = molecular target: 5-hydroxytryptamine receptor 2B (Homo sapiens, UniProt P41595); assay: Binding affinity to human 5HT2B by Cerep protocol based assay
# Chain of 5-hydroxytryptamine receptor 2B (P41595 whole entry): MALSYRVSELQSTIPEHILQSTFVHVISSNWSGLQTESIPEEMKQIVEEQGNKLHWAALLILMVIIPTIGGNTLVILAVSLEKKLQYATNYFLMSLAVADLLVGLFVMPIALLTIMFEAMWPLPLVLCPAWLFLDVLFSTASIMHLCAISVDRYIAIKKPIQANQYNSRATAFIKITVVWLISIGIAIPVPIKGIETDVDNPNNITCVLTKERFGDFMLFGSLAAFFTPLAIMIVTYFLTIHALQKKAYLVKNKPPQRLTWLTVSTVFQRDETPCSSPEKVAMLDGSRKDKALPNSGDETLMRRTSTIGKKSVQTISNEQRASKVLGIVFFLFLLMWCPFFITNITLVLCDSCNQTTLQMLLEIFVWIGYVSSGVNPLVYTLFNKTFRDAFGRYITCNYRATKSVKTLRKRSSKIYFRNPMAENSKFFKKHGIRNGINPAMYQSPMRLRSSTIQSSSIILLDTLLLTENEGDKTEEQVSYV
# [16] = molecular target: 5-hydroxytryptamine receptor 2A (Homo sapiens, UniProt P28223); assay: Binding affinity to human 5HT2A by Cerep protocol based assay
# Chain of 5-hydroxytryptamine receptor 2A (P28223 whole entry): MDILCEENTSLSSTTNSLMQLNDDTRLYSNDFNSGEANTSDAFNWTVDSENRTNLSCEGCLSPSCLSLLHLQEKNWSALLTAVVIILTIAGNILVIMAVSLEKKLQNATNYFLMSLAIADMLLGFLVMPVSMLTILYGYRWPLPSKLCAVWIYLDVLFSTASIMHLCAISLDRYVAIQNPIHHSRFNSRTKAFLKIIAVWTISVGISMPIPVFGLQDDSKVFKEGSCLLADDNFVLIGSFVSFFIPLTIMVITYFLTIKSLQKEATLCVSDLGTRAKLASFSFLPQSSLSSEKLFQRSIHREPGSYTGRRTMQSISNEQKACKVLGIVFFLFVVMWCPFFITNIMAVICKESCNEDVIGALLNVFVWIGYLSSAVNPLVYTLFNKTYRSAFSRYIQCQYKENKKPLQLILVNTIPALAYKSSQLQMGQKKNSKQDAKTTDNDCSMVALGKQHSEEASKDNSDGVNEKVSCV
# [17] = molecular target: 5-hydroxytryptamine receptor 1D (Homo sapiens, UniProt P28221); assay: Binding affinity to human 5HT1D by Cerep protocol based assay
# Chain of 5-hydroxytryptamine receptor 1D (P28221 whole entry): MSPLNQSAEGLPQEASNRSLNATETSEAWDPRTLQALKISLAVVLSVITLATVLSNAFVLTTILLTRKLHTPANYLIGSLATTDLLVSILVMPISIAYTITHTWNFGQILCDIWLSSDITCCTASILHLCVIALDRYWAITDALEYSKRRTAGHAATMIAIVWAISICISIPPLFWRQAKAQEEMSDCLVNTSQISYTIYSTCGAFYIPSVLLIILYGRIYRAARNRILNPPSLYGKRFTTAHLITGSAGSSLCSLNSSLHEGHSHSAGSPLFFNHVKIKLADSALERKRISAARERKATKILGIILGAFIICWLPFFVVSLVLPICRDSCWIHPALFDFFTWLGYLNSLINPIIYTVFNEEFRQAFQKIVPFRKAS
# [18] = molecular target: T4, 5-hydroxytryptamine receptor 1A (Homo sapiens, UniProt P08908); assay: Binding affinity to human 5HT1A by Cerep protocol based assay
# T4 sequence (P08908 whole entry): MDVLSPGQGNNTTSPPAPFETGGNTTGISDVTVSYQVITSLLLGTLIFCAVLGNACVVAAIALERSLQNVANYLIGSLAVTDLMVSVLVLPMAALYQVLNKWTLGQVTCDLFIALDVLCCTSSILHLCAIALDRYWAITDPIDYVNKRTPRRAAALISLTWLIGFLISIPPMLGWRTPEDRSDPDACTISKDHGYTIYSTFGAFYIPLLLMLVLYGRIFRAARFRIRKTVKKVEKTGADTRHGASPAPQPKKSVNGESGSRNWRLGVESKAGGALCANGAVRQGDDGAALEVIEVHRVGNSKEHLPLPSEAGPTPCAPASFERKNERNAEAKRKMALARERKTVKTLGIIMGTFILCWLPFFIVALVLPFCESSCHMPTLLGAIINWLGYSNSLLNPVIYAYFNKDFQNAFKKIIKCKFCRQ
# [19] = molecular target: 5-hydroxytryptamine receptor 1B (Homo sapiens, UniProt P28222); assay: Binding affinity to human 5HT1B by Cerep protocol based assay
# Chain of 5-hydroxytryptamine receptor 1B (P28222 whole entry): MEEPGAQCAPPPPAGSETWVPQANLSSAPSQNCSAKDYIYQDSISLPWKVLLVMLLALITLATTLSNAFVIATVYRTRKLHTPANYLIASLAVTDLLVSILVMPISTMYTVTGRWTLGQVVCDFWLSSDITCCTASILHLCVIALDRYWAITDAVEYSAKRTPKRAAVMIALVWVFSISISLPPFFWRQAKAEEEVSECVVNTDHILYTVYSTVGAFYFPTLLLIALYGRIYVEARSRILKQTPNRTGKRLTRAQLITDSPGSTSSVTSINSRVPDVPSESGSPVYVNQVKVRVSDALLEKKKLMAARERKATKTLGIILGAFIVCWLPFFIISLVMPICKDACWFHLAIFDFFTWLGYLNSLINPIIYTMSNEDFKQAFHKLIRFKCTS
# [20] = molecular target: T1, 5-hydroxytryptamine receptor 4; assay: Displacement of [3H]GR113808 from human recombinant 5HT4R expressed in HEK293T cells; assay type: cell-based, HEK-293T
# [21] = molecular target: 5-hydroxytryptamine receptor 1E (Homo sapiens, UniProt P28566); assay: Binding affinity to human 5HT1E by Cerep protocol based assay
# Chain of 5-hydroxytryptamine receptor 1E (P28566 whole entry): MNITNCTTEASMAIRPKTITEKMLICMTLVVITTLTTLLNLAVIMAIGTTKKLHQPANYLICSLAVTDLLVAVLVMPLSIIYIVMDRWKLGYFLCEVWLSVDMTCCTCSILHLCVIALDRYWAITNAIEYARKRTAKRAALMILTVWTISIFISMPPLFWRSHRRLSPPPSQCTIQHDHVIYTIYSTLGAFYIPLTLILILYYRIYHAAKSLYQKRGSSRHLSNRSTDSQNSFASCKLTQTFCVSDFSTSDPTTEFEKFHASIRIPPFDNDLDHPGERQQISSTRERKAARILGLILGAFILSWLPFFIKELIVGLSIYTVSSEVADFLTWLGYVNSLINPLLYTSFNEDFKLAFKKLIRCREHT
# [22] = molecular target: T1, 5-hydroxytryptamine receptor 4; remark: listed apart in the source
smiles,measurement,setting,value
CCCN1CCC(COc2nc3ccccc3c3cc(C)ccc23)CC1,inhibition,[1],28%
same,inhibition,[2],0%
CCCN1CCC(COc2nc3c(F)cccc3c3ncccc23)CC1,Ki,[3],0.04 nM
same,Ki,[4],2.2 nM
same,inhibition,[1],100%
same,inhibition,[2],98%
same,pKb,[5],10.6
Ic1ccc(CCCN2CCC(COc3nc4ccccc4c4ccccc34)CC2)cc1,Ki,[4],115 nM
same,inhibition,[1],100%
same,inhibition,[2],3%
CCCN1CCC(COc2nc3ccccc3c3cccc(F)c23)CC1,Ki,[4],21.6 nM
Fc1cccc2c1nc(OCC1CCN(CCCc3ccc(I)cc3)CC1)c1cccnc12,Activity,Mus musculus [6],Active
same,Activity,Mus musculus [7],Active
same,Activity,[8],Active
same,Ki,[9],150 nM
same,Ki,[10],1700 nM
same,Ki,[11],> 10000 nM
same,Activity,[12],Active
same,Ki,[13],410 nM
same,Ki,[14],400 nM
same,Ki,[15],340 nM
same,Ki,[16],810 nM
same,Ki,[17],> 10000 nM
same,Ki,[18],680 nM
same,Ki,[19],> 10000 nM
same,Ki,[3],0.23 nM
same,Ki,[4],2.5 nM
same,inhibition,[1],100%
same,inhibition,[2],94%
CCCN1CCC(COc2nc3ccccc3c3ccccc23)CC1,Ki,[4],51.5 nM
CCCN1CCC(COc2nc3c(C)cccc3c3ccccc23)CC1,Ki,[4],100 nM
same,inhibition,[1],100%
same,inhibition,[2],0%
CCCN1CCC(COc2nc3cc(C)ccc3c3ccccc23)CC1,Ki,[4],691 nM
CCCN1CCC(COc2nc3ccccc3c3ccc([N+](=O)[O-])cc23)CC1,inhibition,[1],54%
same,inhibition,[2],0%
CCCN1CCC(COc2nc3ccc(OC)cc3c3ccccc23)CC1,Ki,[4],233 nM
CCCN1CCC(COc2nc3ccccc3c3cnccc23)CC1,Ki,[4],22.8 nM
same,Ki,[20],403 nM
same,inhibition,[1],100%
same,inhibition,[2],50%
CCCN1CCC(COc2nc3c(OC)cccc3c3ccccc23)CC1,Ki,[9],3470 nM
same,Ki,[10],> 10000 nM
same,Ki,[11],> 10000 nM
same,Ki,[13],> 10000 nM
same,Ki,[14],> 10000 nM
same,Ki,[15],29.3 nM
same,Ki,[16],5960 nM
same,Ki,[17],2570 nM
same,Ki,[21],> 10000 nM
same,Ki,[18],> 10000 nM
same,Ki,[19],> 10000 nM
same,Ki,[4],35 nM
same,Ki,[20],17 nM
same,inhibition,[1],100%
same,inhibition,[2],22%
same,EC50,[22],79.4 nM
CCCN1CCC(COc2nc3c(I)cccc3c3ncccc23)CC1,Ki,[16],1820 nM
same,Ki,[18],5630 nM
CCCN1CCC(COc2nc3ccccc3c3cc(F)ccc23)CC1,Ki,[4],209 nM
CCCN1CCC(COc2nc3cc(F)ccc3c3ccccc23)CC1,Ki,[4],101 nM
same,Ki,[20],33 nM
CCCN1CCC(COc2nc3ccccc3c3ncccc23)CC1,Ki,[9],> 10000 nM
same,Ki,[10],> 10000 nM
same,Ki,[11],> 10000 nM
same,Ki,[13],680 nM
same,Ki,[14],2790 nM
same,Ki,[15],627 nM
same,Ki,[16],> 10000 nM
same,Ki,[17],> 10000 nM
same,Ki,[21],> 10000 nM
same,Ki,[18],> 10000 nM
same,Ki,[19],> 10000 nM
same,Ki,[4],13.1 nM
same,Ki,[20],7.5 nM
same,inhibition,[1],96%
same,inhibition,[2],64%
same,EC50,[22],10 nM
CCCN1CCC(COc2nc3ccc(Cl)cc3c3ccccc23)CC1,inhibition,[1],27%
same,inhibition,[2],0%
CCCN1CCC(COc2nc3ccc(C)cc3c3ccccc23)CC1,Ki,[4],246 nM
CCCN1CCC(COc2nc3cc(OC)ccc3c3ccccc23)CC1,Ki,[4],1900 nM
CCCN1CCC(COc2nc3ccccc3c3ccc(OC)cc23)CC1,inhibition,[1],85%
same,inhibition,[2],0%
CCCN1CCC(COc2nc3ccccc3c3ccc(F)cc23)CC1,Ki,[4],154 nM
same,inhibition,[1],90%
same,inhibition,[2],4%
CCCN1CCC(COc2nc3c(Cl)cccc3c3ccccc23)CC1,Ki,[4],21.9 nM
same,Ki,[20],5 nM
same,inhibition,[1],100%
same,inhibition,[2],24%
same,EC50,[22],251 nM
CCCN1CCC(COc2nc3cc(Cl)ccc3c3ccccc23)CC1,inhibition,[1],85%
same,inhibition,[2],0%
CCCN1CCC(COc2nc3ccc(F)cc3c3ccccc23)CC1,inhibition,[1],47%
same,inhibition,[2],0%
CCCN1CCC(COc2nc3c(I)cccc3c3ccccc23)CC1,Ki,[9],153 nM
same,Ki,[10],5810 nM
same,Ki,[11],> 10000 nM
same,Ki,[13],1310 nM
same,Ki,[14],772 nM
same,Ki,[15],162 nM
same,Ki,[16],1020 nM
same,Ki,[17],> 10000 nM
same,Ki,[21],> 10000 nM
same,Ki,[18],> 10000 nM
same,Ki,[19],> 10000 nM
same,Ki,[3],1.2 nM
same,Ki,[4],13.5 nM
same,inhibition,[1],100%
same,inhibition,[2],0%
